{"source": "paper PMC12936682", "about": "(Journal of Pharmaceutical Analysis, 2025)", "key": {"Notum [1]": {"biological_target": "T1, Notum (Homo sapiens, UniProt Q6P988)", "T1 sequence (Q6P988 20-496)": "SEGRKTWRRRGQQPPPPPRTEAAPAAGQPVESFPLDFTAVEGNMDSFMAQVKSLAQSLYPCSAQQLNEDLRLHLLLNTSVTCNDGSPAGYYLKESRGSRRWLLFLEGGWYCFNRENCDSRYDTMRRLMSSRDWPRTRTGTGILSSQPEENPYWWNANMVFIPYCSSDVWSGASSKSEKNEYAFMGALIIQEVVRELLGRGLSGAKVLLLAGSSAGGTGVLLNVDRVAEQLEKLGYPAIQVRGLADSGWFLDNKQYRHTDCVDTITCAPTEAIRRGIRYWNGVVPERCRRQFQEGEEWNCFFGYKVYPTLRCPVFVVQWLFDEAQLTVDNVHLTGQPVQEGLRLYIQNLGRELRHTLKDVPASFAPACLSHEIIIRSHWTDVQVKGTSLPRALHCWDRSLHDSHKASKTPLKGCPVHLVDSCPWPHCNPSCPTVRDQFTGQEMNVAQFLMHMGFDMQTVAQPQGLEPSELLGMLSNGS", "assay": "Notum inhibition assay", "assay_type": "biochemical", "conditions": "for time-dependence of Notum inhibition: pre-incubation 3 and 33 min; for inhibition manner against Notum: inhibition kinetic analyses, Lineweaver-Burk plots", "summary_of_the_method": "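Notum expressed and purified per an earlier protocol. The 200 μL mix held 10 μM OPTS, 0.1 M Tris-HCl pH 7.4 and inhibitor, preincubated at 37 °C for 3 min. For time-dependence, parallel preincubations of 3 and 33 min ran before OPTS addition. Product fluorescence was read at ex 403/em 510 nm after subtracting no-enzyme blanks. IC50 came from nonlinear regression.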"}, "MC3T3-E1 cells [2]": {"system": "MC3T3-E1 cells", "assay": "Osteoblast differentiation: ALP level, ALP staining and alizarin red S staining", "assay_type": "cell-based", "conditions": "for level of ALP: MC3T3-E1 osteoblasts, induced differentiation 5 days, Fig. S6", "summary_of_the_method": "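MC3T3-E1 cells were grown in DMEM with 10% FBS and 1% penicillin-streptomycin at 37 °C, 5% CO2. Cells were seeded at 2 × 10³ cells/well for 24 h, then moved to induction medium (10 mM β-glycerophosphate, ascorbic acid) with Dex and test compound added together. ALP staining (BCIP/NBT) followed 7 days and 4% paraformaldehyde fixation (RT, 15 min). ARS staining followed 21 days. Both were viewed by microscope.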"}, "MC3T3-E1 cells [3]": {"system": "MC3T3-E1 cells", "assay": "CCK-8 cell viability assay", "assay_type": "cell-based", "conditions": "CCK-8, Fig. S5"}, "Notum [4]": {"biological_target": "T1, Notum", "conditions": "cited from earlier work"}, "healthy mice": {"system": "healthy mice", "assay": "Safety assessment of rhein in mice", "assay_type": "in vivo, C57BL/6J mice", "conditions": "200 mg/kg orally once daily for 14 days, vs control", "summary_of_the_method": "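One group received 0.5% CMC-Na vehicle. The other received test compound at 200 mg/kg orally once daily for 14 days. At the end, serum plus heart, liver, spleen, lung and kidney were collected. Data are mean ± standard deviation, compared by Student's t-test (P < 0.05).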"}, "[5]": {"conditions": "cited from earlier work"}, "[6]": {"conditions": "cited from earlier work", "remark": "listed apart in the source"}, "[7]": {"system": "Dex-induced osteoporosis mice", "assay": "In vivo anti-osteoporosis effects in Dex-induced osteoporosis mice", "design": "species or system C57BL/6J mice", "conditions": "for cortical and cancellous bones (micro-CT, H&E): rhein 40 and 80 mg/kg i.g. 5 weeks, PTH i.p., vs Dex"}, "MC3T3-E1 cells [8]": {"system": "MC3T3-E1 cells", "assay": "RNA sequencing of Dex-challenged osteoblasts", "assay_type": "cell-based", "summary_of_the_method": "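Dex-treated MC3T3-E1 cells then received test compound and were cultured for 7 days. Total RNA was extracted from control (DMSO), Dex and Dex plus test compound groups for sequencing.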"}, "[9]": {"conditions": "treatment 7 days, Dex-challenged MC3T3-E1"}}, "note": "Read-outs that look alike come from different tables or passages of the source."}
{"compound": "Cc1cc(O)c2c(c1)C(=O)c1cccc(O)c1C2=O", "note": "[Chrysophanol]", "values": [{"measurement": "IC50", "setting": "Notum [1]", "result": "0.946 ± 0.0551", "unit": "µM"}, {"measurement": "time-dependence of Notum inhibition", "setting": "Notum [1]", "result": "not time-dependent"}]}
{"compound": "Cc1cc(O)c2c(c1)C(=O)c1cc(O)cc(O)c1C2=O", "note": "[Emodin]", "values": [{"measurement": "level of ALP", "setting": "MC3T3-E1 cells [2]", "result": "significantly up-regulated"}, {"measurement": "pro-differentiation effects on MC3T3-E1 cells", "setting": "MC3T3-E1 cells [2]; relative high dose 5 μM", "result": "slight pro-differentiation effects"}, {"measurement": "IC50", "setting": "Notum [1]", "result": "0.286 ± 0.0235", "unit": "µM"}, {"measurement": "Ki", "setting": "Notum [1]", "result": 0.276, "unit": "µM"}, {"measurement": "inhibition manner against Notum", "setting": "Notum [1]", "result": "competitive"}, {"measurement": "time-dependence of Notum inhibition", "setting": "Notum [1]", "result": "not time-dependent"}, {"measurement": "growth rates of MC3T3-E1 cells", "setting": "MC3T3-E1 cells [3]", "result": "not enhanced"}]}
{"compound": "C=C1C(=O)O[C@@H]2C[C@@]3(C)CCCC(=C)[C@@H]3C[C@H]12", "note": "[Isoalantolactone]", "values": [{"measurement": "IC50", "setting": "Notum [4]; previously reported natural Notum inhibitor ref 41", "result": 0.0606, "unit": "µM"}]}
{"compound": "O=C(O)c1cc(O)c2c(c1)C(=O)c1cccc(O)c1C2=O", "note": "[Rhein]", "values": [{"measurement": "reduced ALP staining intensity and decreased matrix mineralisation level", "setting": "MC3T3-E1 cells [2]; 0.5 μM, Dex-challenged MC3T3-E1 cells", "result": "totally restored"}, {"measurement": "level of ALP", "setting": "MC3T3-E1 cells [2]", "result": "significantly up-regulated"}, {"measurement": "ALP staining intensity and matrix mineralisation level of osteoblasts", "setting": "MC3T3-E1 cells [2]; dose-dependent, ALP day 7, ARS day 21, Dex-treated MC3T3-E1", "result": "significantly increased"}, {"measurement": "pro-differentiation effects on MC3T3-E1 cells", "setting": "MC3T3-E1 cells [2]; low dose 0.5 μM", "result": "more significant pro-differentiation effects"}, {"measurement": "body weight at the outset and at the end of animal tests", "setting": "healthy mice", "result": "no noticeable discrepancy"}, {"measurement": "serum safety indicators (ALB, ALP, ALT, AST, CK, CREA, GLU, TC, TG, TP, BUN)", "setting": "healthy mice", "result": "no significant difference"}, {"measurement": "IC50", "setting": "Notum [1]", "result": "0.00998 ± 0.00084", "unit": "µM"}, {"measurement": "Ki", "setting": "Notum [1]", "result": 0.0136, "unit": "µM"}, {"measurement": "inhibition manner against Notum", "setting": "Notum [1]", "result": "competitive"}, {"measurement": "time-dependence of Notum inhibition", "setting": "Notum [1]", "result": "not time-dependent"}, {"measurement": "oral bioavailability", "setting": "[5]", "result": "very lower"}, {"measurement": "growth rates of MC3T3-E1 cells", "setting": "MC3T3-E1 cells [3]", "result": "not enhanced"}, {"measurement": "metabolic stability", "setting": "[6]", "result": "poor"}, {"measurement": "Notum expression levels in cortical bone (immunofluorescence)", "setting": "[7]; Dex-challenged mice treated with rhein", "result": "significantly suppressed"}, {"measurement": "cortical and cancellous bones (micro-CT, H&E)", "setting": "[7]", "result": "thickened significantly"}, {"measurement": "BV/TV and BMD at the distal femur", "setting": "[7]; rhein group, micro-CT", "result": "did not increase significantly"}, {"measurement": "BMD increase at the mid femur", "setting": "[7]; rhein group, micro-CT, compared with distal femur", "result": "more prominent"}, {"measurement": "expression of Wnt signaling-related genes (WNT6, GSK3β) and osteogenic differentiation-related genes (RUNX2, BMP4)", "setting": "MC3T3-E1 cells [8]; Dex-challenged MC3T3-E1, RNA sequencing", "result": "significantly restored"}, {"measurement": "genes downregulated in comparison to the Dex-challenged group", "setting": "MC3T3-E1 cells [8]; [9]", "result": 78}, {"measurement": "genes upregulated in comparison to the Dex-challenged group", "setting": "MC3T3-E1 cells [8]; [9]", "result": 67}]}
{"compound": "Cn1c(=O)c2c(ncn2C)n(C)c1=O", "note": "[caffeine]", "values": [{"measurement": "IC50", "setting": "Notum [4]; previously reported natural Notum inhibitor ref 46", "result": 200, "unit": "µM"}]}
{"compound": "parathyroid hormone 1–34 [PTH, reference compound]", "values": [{"measurement": "cortical and cancellous bones (micro-CT, H&E)", "setting": "[7]", "result": "thickened significantly"}]}
